Test results taken from ChEMBL document CHEMBL3091318, “Potent and broad-spectrum antibacterial activity of indole-based bisamidine antibiotics: synthesis and SAR of novel analogs of MBX 1066 and MBX 1090” (2013).

Key:
Assay type in all cases: functional
Escherichia coli [1] = assay: Antimicrobial activity against TolC efflux-deficient Escherichia coli K-12 after 16 to 20 hrs by broth microdilution method
Outline: (§1)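 CLSI broth microdilution. Log-phase cultures grown in cation-adjusted Mueller–Hinton broth and seeded at 1×10^5 CFU/mL. Plates incubated at 37 °C with shaking for 16–20 h. DMSO stocks of compound were diluted into medium to 1% DMSO final. Growth was read as OD600. MIC (μg/ml) is the lowest concentration with no apparent growth, averaged over at least 3 assays.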

Escherichia coli [2] = assay: Antimicrobial activity against efflux pump-positive Escherichia coli K-12 after 16 to 20 hrs by broth microdilution method; outline: as §1
Pseudomonas aeruginosa [3] = assay: Antimicrobial activity against efflux pump mexAB-oprM-deficient Pseudomonas aeruginosa PAO1 after 16 to 20 hrs by broth microdilution method; outline: as §1
Enterococcus faecalis [4] = assay: Antimicrobial activity vancomycin-resistant Enterococcus faecalis ATCC 51575 after 16 to 20 hrs by broth microdilution method
Outline: (§2)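 CLSI broth microdilution. Log-phase cultures in cation-adjusted Mueller–Hinton broth were seeded at 1×10^5 CFU/mL and incubated at 37 °C with shaking for 16–20 h. Compounds were diluted from DMSO stocks to a final 1% DMSO. Growth was read as OD600, and MIC was taken as the lowest concentration with no apparent growth. At least 3 runs were done, and the average MIC is reported in μg/ml.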

Staphylococcus aureus [5] = assay: Antimicrobial activity against Staphylococcus aureus ATCC 25923 after 16 to 20 hrs by broth microdilution method; outline: as §2
Staphylococcus aureus [6] = assay: Antimicrobial activity methicillin-resistant against Staphylococcus aureus clinical isolate 1094 after 16 to 20 hrs by broth microdilution method
Enterococcus faecalis [7] = assay: Antimicrobial activity Enterococcus faecalis ATCC 29212 after 16 to 20 hrs by broth microdilution method; outline: as §1
Bacillus anthracis = assay: Antimicrobial activity against Bacillus anthracis Sterne after 16 to 20 hrs by broth microdilution method; outline: as §2
Pseudomonas aeruginosa [8] = assay: Antimicrobial activity against efflux pump-positive Pseudomonas aeruginosa PAO1 ATCC BAA-47 after 16 to 20 hrs by broth microdilution method; outline: as §1
Escherichia coli [9] = assay: Selectivity ratio of MIC for efflux pump-positive Escherichia coli K-12 to MIC for TolC efflux-deficient Escherichia coli K-12
Pseudomonas aeruginosa [10] = assay: Selectivity ratio of MIC for efflux pump-positive Pseudomonas aeruginosa PAO1 ATCC BAA-47 to MIC for efflux pump mexAB-oprM-deficient Pseudomonas aeruginosa PAO1
Acinetobacter baumannii = assay: Antimicrobial activity against Acinetobacter baumannii ATCC 19606 after 16 to 20 hrs by broth microdilution method; outline: as §1
Haemophilus influenzae = assay: Antimicrobial activity against Haemophilus influenzae ATCC 10211 after 16 to 20 hrs by broth microdilution method
Outline: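 Broth microdilution per CLSI in Haemophilus Test Medium at 37 °C under 5% CO₂ for 16–20 h, seeded at 1×10^5 CFU/mL. Compound was added from DMSO stocks to 1% DMSO final. Growth was read as OD600. MIC (μg/ml) is the lowest concentration without apparent growth, averaged from at least 3 runs.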

Klebsiella pneumoniae = assay: Antimicrobial activity against Klebsiella pneumoniae ATCC 13882 after 16 to 20 hrs by broth microdilution method; outline: as §1
Pseudomonas aeruginosa [11] = assay: Ratio of MBX 1066 MIC to compound MIC for Pseudomonas aeruginosa PAO1 ATCC BAA-47 after 16 to 20 hrs by broth microdilution method
Escherichia coli [12] = assay: Ratio of MBX 1066 MIC to compound MIC for Escherichia coli K-12 after 16 to 20 hrs by broth microdilution method

**Q.** How did the MIC (Escherichia coli [1]) turn out when `O=C(O)C(F)(F)F.c1cc2cc(-c3ccc(-c4cc5ccc(C6=NCCN6)cc5[nH]4)cc3)[nH]c2cc1C1=NCCN1` was run?
**A.** 0.16 µg/mL

**Q.** And the MIC (Escherichia coli [2])?
**A.** 1.25 µg/mL

**Q.** What about the MIC (Pseudomonas aeruginosa [3]) of the same compound?
**A.** 1.25 µg/mL

**Q.** What about the MIC (Enterococcus faecalis [4]) of the same compound?
**A.** 0.16 µg/mL

**Q.** And the MIC (Staphylococcus aureus [5])?
**A.** 0.16 µg/mL

**Q.** And the MIC (Staphylococcus aureus [6])?
**A.** 0.16 µg/mL

**Q.** And the MIC (Enterococcus faecalis [7])?
**A.** 0.16 µg/mL

**Q.** What about the MIC (Bacillus anthracis) of the same compound?
**A.** 0.31 µg/mL

**Q.** And the MIC (Pseudomonas aeruginosa [8])?
**A.** 7.5 µg/mL

**Q.** What about the Ratio (Escherichia coli [9]) of the same compound?
**A.** 8

**Q.** What about the Ratio (Pseudomonas aeruginosa [10]) of the same compound?
**A.** 6

**Q.** And the MIC (Acinetobacter baumannii)?
**A.** > 80 µg/mL

**Q.** What about the MIC (Haemophilus influenzae) of the same compound?
**A.** 0.63 µg/mL

**Q.** What about the MIC (Klebsiella pneumoniae) of the same compound?
**A.** 0.31 µg/mL

**Q.** `O=C(O)C(F)(F)F.c1cc2cc(-c3ccc(-c4cc5ccc(C6=NCCCN6)cc5[nH]4)cc3)[nH]c2cc1C1=NCCCN1` was tested. Which MIC (Escherichia coli [1]) did it give?
**A.** 0.16 µg/mL

**Q.** What about the MIC (Escherichia coli [2]) of the same compound?
**A.** 0.16 µg/mL

**Q.** And the MIC (Pseudomonas aeruginosa [3])?
**A.** 0.31 µg/mL

**Q.** And the MIC (Enterococcus faecalis [4])?
**A.** 0.08 µg/mL

**Q.** And the MIC (Staphylococcus aureus [5])?
**A.** 0.08 µg/mL

**Q.** And the MIC (Staphylococcus aureus [6])?
**A.** 0.08 µg/mL

**Q.** And the MIC (Enterococcus faecalis [7])?
**A.** 0.08 µg/mL

**Q.** And the MIC (Bacillus anthracis)?
**A.** 0.08 µg/mL

**Q.** What about the MIC (Pseudomonas aeruginosa [8]) of the same compound?
**A.** 0.31 µg/mL

**Q.** And the Ratio (Pseudomonas aeruginosa [11])?
**A.** >20

**Q.** What about the Ratio (Escherichia coli [12]) of the same compound?
**A.** 10

**Q.** What about the MIC (Acinetobacter baumannii) of the same compound?
**A.** 2.5 µg/mL

**Q.** And the MIC (Haemophilus influenzae)?
**A.** 0.31 µg/mL

**Q.** And the MIC (Klebsiella pneumoniae)?
**A.** 0.31 µg/mL
